Compound activity (PubChem BioAssay)
TLR4-MyD88 BLA: blocks binding of human TLR4 to MyD88 | inhibition, % at 8.4 µM | hit rate 0.18% among 200,000 | HeLa CL3-4 TLR4/MyD88 BLA complementation, FRET ratio | O00206+Q99836 | AID 861; in the data active means inhibition above about 25%
Target sequence (O00206 whole entry, looked up): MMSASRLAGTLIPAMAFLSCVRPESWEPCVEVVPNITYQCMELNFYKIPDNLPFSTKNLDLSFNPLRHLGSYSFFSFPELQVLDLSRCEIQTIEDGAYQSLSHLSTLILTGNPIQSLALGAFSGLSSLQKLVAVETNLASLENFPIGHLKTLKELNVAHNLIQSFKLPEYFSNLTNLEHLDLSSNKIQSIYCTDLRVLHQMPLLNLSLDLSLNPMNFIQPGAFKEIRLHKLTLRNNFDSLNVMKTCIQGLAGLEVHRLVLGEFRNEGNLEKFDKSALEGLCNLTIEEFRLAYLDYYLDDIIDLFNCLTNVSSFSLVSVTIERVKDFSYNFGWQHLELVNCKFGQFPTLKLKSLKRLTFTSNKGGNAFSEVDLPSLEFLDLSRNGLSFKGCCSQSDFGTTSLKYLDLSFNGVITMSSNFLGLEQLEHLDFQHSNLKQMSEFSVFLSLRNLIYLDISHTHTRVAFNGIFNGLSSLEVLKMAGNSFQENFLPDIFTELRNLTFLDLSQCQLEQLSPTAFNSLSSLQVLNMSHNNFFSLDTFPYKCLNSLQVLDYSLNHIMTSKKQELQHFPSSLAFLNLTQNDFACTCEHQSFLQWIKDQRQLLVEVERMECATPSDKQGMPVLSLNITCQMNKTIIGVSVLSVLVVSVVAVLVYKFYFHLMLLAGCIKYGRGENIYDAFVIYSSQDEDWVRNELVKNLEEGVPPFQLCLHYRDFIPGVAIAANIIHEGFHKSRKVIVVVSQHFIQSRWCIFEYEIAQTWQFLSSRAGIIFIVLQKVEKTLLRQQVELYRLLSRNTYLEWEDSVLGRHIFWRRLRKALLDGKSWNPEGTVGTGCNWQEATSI
Target sequence (Q99836 whole entry, looked up): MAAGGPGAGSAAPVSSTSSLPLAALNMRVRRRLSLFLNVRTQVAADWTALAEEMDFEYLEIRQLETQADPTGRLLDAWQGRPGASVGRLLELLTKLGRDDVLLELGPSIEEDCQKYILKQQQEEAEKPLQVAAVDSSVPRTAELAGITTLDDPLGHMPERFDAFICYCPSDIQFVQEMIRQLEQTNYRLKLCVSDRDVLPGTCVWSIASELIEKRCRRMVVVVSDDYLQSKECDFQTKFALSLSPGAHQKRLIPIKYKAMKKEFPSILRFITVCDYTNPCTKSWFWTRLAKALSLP
TLR9-MyD88 block: blocks human TLR9 binding to MyD88. Q9NR96+Q99836. CHO BLA complementation TLR9-MyD88, CCF4 FRET ratio. inhibition, % at 4.98 µM. hit rate 0.21% among 340,000. AID 504734;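 active means inhibition above the mean over all tested compounds plus 3 SD, cut at about 21% in these data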
CHOP inhibitor: blocks CHOP induction under ER stress | CHO-K1 CHOP-promoter luciferase, tunicamycin-induced, 15-18 h | inhibition, % at 10 µM | hit rate 3.8% among 220,000;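 active means compounds that reduced the stress-induced luciferase reporter signal by more than about 70% of percent inhibition, limit read from the data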
NOD2 RIPK2 PPI: blocks binding of human NOD2 to RIPK2; O43353; CHO BLA complementation NOD2-RIPK2, CCF4 ratio; inhibition, % at 4.98 µM; hit rate 0.38% among 360,000; AID 624267; in the data active means inhibition above about 21%
XBP1 UPR activ: activators of adaptive arm of unfolded protein response (XBP1) | CHO-XBP1 luciferase reporter, IRE1-XBP1 UPR activation, luminescence; percent of tunicamycin response, DMSO as zero | AID 463104 | hit rate 0.33% among 330,000 | activation, % at 20 µM;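 active means versus positive control, 20 µM dose yields 30% or more activation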
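Assay system: CHO-XBP1 luciferase reporter cells; Schedule: 6 h treatment, 37 °C; Detection: glow luminescence from Steady-Glo reagent; Benchmarks: high control tunicamycin 10 µg/mL final, low control DMSO vehicle only.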
UPR CHOP act: apoptotic UPR (CHOP) activation; CHO-CHOP luciferase reporter, luminescence; percent of tunicamycin response over DMSO baseline; activation, % at 10 µM; hit rate 0.34% among 330,000; AID 449763;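 active means at 10 µM dose, activation of 40% or more, normalized to positive control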
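Assay system: CHO-CHOP cells, stable luciferase reporter of PERK-eIF2a-CHOP signalling / Buffer or medium: F12 plus 10% serum / Compound dosing: one dose, 10 µM in 0.5% DMSO / Times: 6 h compound treatment, 37 °C / Technique: luciferase luminescence / Read-out: % reporter activation, DMSO baseline versus tunicamycin full activation / Benchmarks: tunicamycin and DMSO controls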
CHOP inh conf: confirmation of CHOP induction inhibitors. shares compounds with CHOP inhibitor. CHO-CHOP promoter luciferase reporter, tunicamycin-induced, luminescence. inhibition, % at 10 µM. hit rate 45% among 2,100;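 active means mean of three repeat readings of reporter signal inhibition above a set limit, cut at about 70% in these data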
UPR CHOP confirm: confirmation of apoptotic unfolded protein response (CHOP) activators; shares compounds with UPR CHOP act; CHO-CHOP cells, CHOP-luciferase reporter luminescence; percent of tunicamycin response, DMSO as zero; activation, % at 10 µM; hit rate 64% among 1,000; in the data active means activation above about 33%
XBP1 UPR conf: adaptive UPR (XBP1) activation, confirmed. shares compounds with XBP1 UPR activ. CHO-XBP1 IRE1-XBP1 luciferase reporter, luminescence. AID 485299. hit rate 63% among 1,000. activation, % at 20 µM;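 active means reporter signal at least 30% of the positive control's activation in two or more of four replicate wells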
Numbers stand for hits; – = inactive; · = no result given. This excerpt belongs to a sample that is enriched for hits.

SMILES | TLR4-MyD88 BLA | TLR9-MyD88 block | CHOP inhibitor | NOD2 RIPK2 PPI | XBP1 UPR activ | UPR CHOP act | CHOP inh conf | XBP1 UPR conf | others
Nc1[nH]nc2c1NN(c1ccc(Cl)cc1Cl)N2 | – | – | – | – | – | – | · | ·
CC1CN(S(=O)(=O)c2ccc(C(=O)Nc3nc(-c4cc5ccccc5o4)cs3)cc2)CC(C)O1 (centres undefined) | – | – | 106.6 | – | 48.2 | – | 72.8 | 134.1
CC(C)(C)C(=O)NC(=S)NNC(=O)C(c1ccccc1)c1ccccc1 | – | – | 106.2 | – | 42.8 | – | 121.4 | 47.9
CCc1ccc(-c2nc(CN3CCC(C(=O)NCCN(CC)c4ccccc4)CC3)c(C)o2)cc1 | – | – | 98.2 | – | 56.6 | – | 105.3 | 35.2
CCOC(=O)c1c(NC(=O)Cc2cccs2)sc(C(=O)NC2CCCCC2)c1C | – | – | 105.9 | – | 54.6 | – | 74.4 | 43.3
CC(C)=CCCC1(C)C=Cc2c(c(C)cc3c2[nH]c2cc(O)ccc23)O1 (centres undefined) | · | – | 104.2 | – | 62.8 | – | 118.7 | 66.6
CCN(CC)C(=O)COc1ccc(C=O)cc1OC | – | – | – | – | – | – | · | ·
CC(=O)Nc1ccc(N=Cc2c(O)c(C(=O)Nc3ccccc3)cc3ccccc23)cc1 | – | · | – | · | 90 | 45 | · | – | UPR CHOP confirm=43
CCOc1ccccc1C(=O)Nc1nncs1 | – | – | – | – | – | – | · | ·
COc1ccc2nc3ccccc3nc2c1NC(=O)c1ccc(Cl)cc1 | – | – | – | – | – | – | · | ·
COc1ccc2nc(/C(C#N)=C\c3ccc(Oc4ccc([N+](=O)[O-])cn4)cc3)[nH]c2c1 | – | – | 71 | – | 182 | 98 | · | 37 | UPR CHOP confirm=–
O=C(N/N=C/c1ccccn1)c1sc2ccccc2c1Cl | · | – | – | – | – | 179 | · | · | UPR CHOP confirm=104
O=C(Nc1ccc(Cl)c([N+](=O)[O-])c1)c1ccc(NCCCN2CCOCC2)c([N+](=O)[O-])c1 | – | – | 97.1 | – | 42.2 | – | – | –
CCN(CC)S(=O)(=O)c1ccc(N2CCCC2)c(NC(=O)CN2C(=O)NC3(CCCC3)C2=O)c1 | · | – | · | – | – | – | · | ·
COc1cc([C@H]2c3[nH]c4ccccc4c3C[C@H]3C(=O)N4[C@@H](c5cc(OC)c(OC)c(OC)c5)c5[nH]c6ccccc6c5C[C@H]4C(=O)N23)cc(OC)c1OC | – | – | 96 | – | 153 | 88 | · | 118 | UPR CHOP confirm=109
Cc1ccc(OC(=O)CN2C(=O)c3ccccc3C2=O)cc1C | · | – | · | – | – | – | · | ·
CC(=CC(=O)c1ccccc1)c1ccccc1 | · | – | · | – | · | · | · | ·
Cc1cc(N2CCN(C)CC2)ccc1NC(=O)c1cccc(S(=O)(=O)N2CCc3ccccc3C2)c1 | – | – | 103.8 | – | 34.1 | – | – | –
COc1cc(N(C(=O)Cc2cccs2)C(C(=O)NC2CCCCC2)c2ccc(C)cc2)ccc1-n1cnnn1 (centres undefined) | – | – | 105.3 | – | 35.1 | – | 92.1 | 37.5
C=CCC1(N(C(C)=O)c2ccccc2C)CCCCC1 | – | – | – | – | – | – | · | ·
O=C(CSc1cccc[n+]1[O-])Nc1ccccc1C(F)(F)F | · | – | · | – | – | – | · | ·
COc1ccc(N=c2oc3ccc(OC)cc3cc2-c2nc3ccccc3[nH]2)cc1 | – | – | 101.9 | – | 84.3 | 134.7 | 107.0 | 132.6 | UPR CHOP confirm=147.0
Cc1cc(Nc2cccc([N+](=O)[O-])c2)n2c(nc3ccccc32)c1C#N | – | – | 103.1 | – | 37.0 | – | 86.9 | –
O=C(NCc1ccccc1Br)c1cccc2c1C(=O)c1ccc(-c3ccc(OC(F)(F)F)cc3)cc1S2(=O)=O | · | – | · | – | 115 | 98 | · | 86 | UPR CHOP confirm=88
Cc1ccccc1OCc1n(CC(=O)OC2CC(C)CCC2C(C)C)c2ccccc2[n+]1C (centres undefined) | – | – | 107.6 | – | 45.1 | – | 137.2 | –
SMILES | TLR4-MyD88 BLA | TLR9-MyD88 block | CHOP inhibitor | NOD2 RIPK2 PPI | XBP1 UPR activ | UPR CHOP act | CHOP inh conf | XBP1 UPR conf | others
Cc1cccn2c(CNCCc3ccco3)c(C(=O)N3CCOCC3)nc12 | · | – | · | – | – | – | · | ·
CC(=O)OCn1ncc(N2CCOCC2)c(Br)c1=O | · | – | · | – | – | – | · | ·
O=c1c2ccccc2sn1-c1ccccc1F | · | – | · | – | · | · | · | ·
CCOC(=O)c1nnc(-c2ccccc2)nc1Oc1ccc(Cl)cc1 | – | – | 105.9 | – | 72.1 | – | – | 84.6
COC1OC(COCc2ccccc2)C(N)C(OCc2ccccc2)C1OCc1ccccc1 (centres undefined) | · | – | · | – | · | · | · | ·
Cc1cnc(NC(=O)c2cc3c(C)nn(Cc4ccccc4Cl)c3s2)s1 | – | – | 104.0 | – | 43.2 | – | – | 82.0
Cc1cc(C)nc(SCC(=O)Nc2ccc(N3CCOCC3)c(Cl)c2)n1 | – | – | · | – | – | – | · | ·
CCn1c2ccccc2c2cc(NC(=O)COC(=O)c3ccc(NC(=O)CC#N)cc3)ccc21 | · | – | · | – | – | – | · | ·
COc1ccc(OCC(=O)O/N=C(\N)Cc2ccc(Cl)cc2)cc1 | – | – | – | – | – | – | · | ·
c1ccc2c(-c3cc(NCc4ccncc4)n4nccc4n3)cccc2c1 | · | · | · | – | · | · | · | ·
CCC(C)(C)NC(=O)C(c1ccc(C)cc1)N(CCN1CCOCC1)C(=O)CNC(=O)c1cccs1 (centres undefined) | – | – | – | – | – | – | · | ·
O=C(C[C@H]1CC[C@@H](NC(=O)C2CC2)[C@@H](CO)O1)NCc1ccccc1Cl | · | · | · | – | · | · | · | ·
COc1ccc(-c2nnc(SCC(=O)Nc3ccccc3)n2C)cc1 | – | – | – | – | – | – | · | ·
CCc1ccc(NC(=O)C(CC)Sc2nc3cc4c(cc3c(=O)n2Cc2ccco2)OCO4)cc1 (centres undefined) | – | – | 96.3 | – | 105.5 | 96.3 | – | 127.4 | UPR CHOP confirm=87.7
